How the values were obtained:
[1] = system: HUVEC; assay: Cytotoxicity against human HUVEC cells after 2 days by MTT assay; assay type: cell-based; conditions: 48 h
Procedure, shortened: (§1)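 Cells grown in medium with 10% heat-inactivated FBS at 37 C under 5% CO2. Compounds dissolved in medium with 1% DMSO; controls received 1% DMSO. After 2 days, MTT (10 mg/mL) added for 4 h, formazan dissolved in DMSO and absorbance read at 570/630 nm. Survival taken relative to negative control; IC50 by Bliss method (n = 5), at least three independent experiments.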

[2] = system: HepG2; assay: Cytotoxicity against human HepG2 cells after 2 days by MTT assay; assay type: functional, cell-based; conditions: HepG2, 48 h; procedure, shortened: as §1
[3] = Cytotoxicity against human SPCA2 cells after 2 days by MTT assay; assay type: functional, cell-based; conditions: SPCA2, 48 h; procedure, shortened: as §1
[4] = system: MGC-803; assay: Cytotoxicity against human MGC803 cells after 2 days by MTT assay; assay type: functional, cell-based; conditions: MGC-803, 48 h; procedure, shortened: as §1
[5] = system: A549; assay: Cytotoxicity against human A549 cells after 2 days by MTT assay; assay type: functional, cell-based; conditions: A549, 48 h; procedure, shortened: as §1
[6] = system: NCI-H460; assay: Cytotoxicity against human NCI-H460 cells after 2 days by MTT assay; assay type: functional, cell-based; conditions: NCI-H460, 48 h; procedure, shortened: as §1
[7] = Cytotoxicity against human T24 cells after 2 days by MTT assay; assay type: functional, cell-based; conditions: T-24, 48 h; procedure, shortened: as §1
[8] = Cytotoxicity against human SKOV3 cells after 2 days by MTT assay; assay type: functional, cell-based; conditions: SK-OV-3, 48 h; procedure, shortened: as §1

In the case of `FC(F)(F)c1ccc(CO/N=C2/C(c3c[nH]c4ccc(Br)cc34)=Nc3ccc(Br)cc32)cc1`, the IC50 [1] is reported as greater than 100 µM, the IC50 [2] is reported as 11.1 µM and the IC50 [3] is reported as 12.4 µM. The IC50 [4] was 11.1 µM, the IC50 [5] was 8.45 µM and the IC50 [6] was 11.2 µM. It also gave an IC50 [7] of 9.88 µM and an IC50 [8] of 10.2 µM.

Work on `O=c1[nH]cc(F)c(=O)[nH]1` [FLUOROURACIL] yielded an IC50 [2] of 32 µM, an IC50 [3] of 44.1 µM and an IC50 [5] of 38.2 µM. The IC50 [6] was 46.1 µM, the IC50 [7] was 40.6 µM and the IC50 [8] was 27.3 µM.

For `c1ccc2c(c1)N=C(c1c[nH]c3ccccc13)/C2=N/OCC1CC1`, the IC50 [1] was greater than 100 µM, the IC50 [2] was 32.1 µM and the IC50 [3] was 33.8 µM. It also gave an IC50 [4] of 29.9 µM, an IC50 [5] of 36.7 µM and an IC50 [6] of 40.9 µM. It also gave an IC50 [7] of 35.4 µM and an IC50 [8] of 32.3 µM.

`Cc1ccc(CO/N=C2/C(c3c[nH]c4ccccc34)=Nc3ccccc32)cc1` gave an IC50 [1] greater than 100 µM, an IC50 [2] of 19.1 µM and an IC50 [3] of 25.4 µM. The IC50 [4] was 22.8 µM, the IC50 [5] was 22.4 µM and the IC50 [6] was 29.8 µM. It also gave an IC50 [7] of 23.5 µM and an IC50 [8] of 32.4 µM.

For `Cc1cccc2c1N=C(c1c[nH]c3c(C)cccc13)/C2=N/OCc1cccc(Cl)c1`, the IC50 [1] was greater than 100 µM, the IC50 [2] was 22.8 µM and the IC50 [3] was 18.2 µM. It also gave an IC50 [4] of 26.4 µM, an IC50 [5] of 31.9 µM and an IC50 [6] of 23.1 µM. It also gave an IC50 [7] of 17.6 µM and an IC50 [8] of 26.5 µM.

For `c1ccc(CO/N=C2/C(c3c[nH]c4ccccc34)=Nc3ccccc32)cc1`, the IC50 [1] was greater than 100 µM, the IC50 [2] was 19.5 µM and the IC50 [3] was 21.4 µM. It also gave an IC50 [4] of 15.4 µM, an IC50 [5] of 19.3 µM and an IC50 [6] of 22 µM. The IC50 [7] was 12.2 µM and the IC50 [8] was 16.9 µM.

Work on `O/N=C1/C(c2c[nH]c3ccc(OCc4ccccc4)cc23)=Nc2ccc(OCc3ccccc3)cc21` yielded an IC50 [1] greater than 100 µM, an IC50 [2] of 19 µM and an IC50 [3] of 12 µM. For the same molecule, the IC50 [4] was 14.5 µM, the IC50 [5] was 19.5 µM and the IC50 [6] was 16.6 µM. The IC50 [7] was 11.8 µM and the IC50 [8] was 17.6 µM.

Work on `N#Cc1cccc2c1/C(=N\O)C(c1c[nH]c3cccc(C#N)c13)=N2` yielded an IC50 [1] greater than 100 µM, an IC50 [2] of 40.5 µM and an IC50 [3] of 30.9 µM. The IC50 [4] was 35.4 µM, the IC50 [5] was 33.6 µM and the IC50 [6] was 18.8 µM. For the same molecule, the IC50 [7] was 19.4 µM and the IC50 [8] was 30.6 µM.

In the case of `Nc1ccc2c(c1)/C(=N\O)C(c1c[nH]c3ccc(N)cc13)=N2`, the IC50 [1] is reported as greater than 100 µM, the IC50 [2] is reported as 18.5 µM and the IC50 [3] is reported as 16.7 µM. The IC50 [4] was 13.2 µM, the IC50 [5] was 14.8 µM and the IC50 [6] was 20.2 µM. It also gave an IC50 [7] of 9.38 µM and an IC50 [8] of 17.5 µM.

`Fc1ccc2c(c1)/C(=N\OCc1ccccc1)C(c1c[nH]c3ccc(F)cc13)=N2` gave an IC50 [1] greater than 100 µM, an IC50 [2] of 17.3 µM and an IC50 [3] of 13.3 µM. It also gave an IC50 [4] of 21.3 µM, an IC50 [5] of 10.5 µM and an IC50 [6] of 12 µM. For the same molecule, the IC50 [7] was 12.5 µM and the IC50 [8] was 12.3 µM.

`COc1ccc2c(c1)/C(=N\OCc1ccc(F)cc1Cl)C(c1c[nH]c3ccc(OC)cc13)=N2` showed an IC50 [1] greater than 100 µM, an IC50 [2] of 24.1 µM and an IC50 [3] of 11.1 µM. The IC50 [4] was 16.1 µM, the IC50 [5] was 19.1 µM and the IC50 [6] was 13 µM. The IC50 [7] was 12.4 µM and the IC50 [8] was 12.2 µM.

Work on `O=[N+]([O-])c1ccc2c(c1)/C(=N\O)C(c1c[nH]c3ccc([N+](=O)[O-])cc13)=N2` yielded an IC50 [1] greater than 100 µM, an IC50 [2] of 8.25 µM and an IC50 [3] of 11.2 µM. The IC50 [4] was 10.8 µM, the IC50 [5] was 10.4 µM and the IC50 [6] was 11.5 µM. It also gave an IC50 [7] of 13.2 µM and an IC50 [8] of 10.7 µM.

With `N#Cc1ccc2c(c1)/C(=N\O)C(c1c[nH]c3ccc(C#N)cc13)=N2` the IC50 [1] was greater than 100 µM, the IC50 [2] was 30.1 µM and the IC50 [3] was 19.2 µM. The IC50 [4] was 18.4 µM, the IC50 [5] was 14.9 µM and the IC50 [6] was 14.3 µM. For the same molecule, the IC50 [7] was 28.4 µM and the IC50 [8] was 25.9 µM.

In the case of `Fc1ccc2c(c1)N=C(c1c[nH]c3cc(F)ccc13)/C2=N/OCc1ccccc1`, the IC50 [1] is reported as greater than 100 µM, the IC50 [2] is reported as 24.1 µM and the IC50 [3] is reported as 20.2 µM. The IC50 [4] was 21.9 µM, the IC50 [5] was 15.7 µM and the IC50 [6] was 19.4 µM. For the same molecule, the IC50 [7] was 13.3 µM and the IC50 [8] was 15.6 µM.

Work on `C=CCO/N=C1/C(c2c[nH]c3ccccc23)=Nc2ccccc21` yielded an IC50 [1] greater than 100 µM, an IC50 [2] of 31.3 µM and an IC50 [3] of 26.9 µM. The IC50 [4] was 24.3 µM, the IC50 [5] was 30.9 µM and the IC50 [6] was 24.5 µM. It also gave an IC50 [7] of 32.1 µM and an IC50 [8] of 26.7 µM.

With `Cc1cccc2c1/C(=N\O)C(c1c[nH]c3cccc(C)c13)=N2` the IC50 [1] was greater than 100 µM, the IC50 [2] was 21.3 µM and the IC50 [3] was 42.2 µM. For the same molecule, the IC50 [4] was 25 µM, the IC50 [5] was 44.9 µM and the IC50 [6] was 24.2 µM. The IC50 [7] was 15 µM and the IC50 [8] was 27 µM.

`CCCCO/N=C1/C(c2c[nH]c3ccccc23)=Nc2ccccc21` gave an IC50 [1] greater than 100 µM, an IC50 [2] of 33.6 µM and an IC50 [3] of 29.2 µM. For the same molecule, the IC50 [4] was 23.3 µM, the IC50 [5] was 37 µM and the IC50 [6] was 42.2 µM. The IC50 [7] was 35.2 µM and the IC50 [8] was 46 µM.
